In ChEMBL document CHEMBL1799999, “N-benzoylated phenoxazines and phenothiazines: synthesis, antiproliferative activity, and inhibition of tubulin polymerization” (J Med Chem, 2011):
The source made the active and inactive calls. No cut-off for these calls is given here.

What was measured:
[1] = test system: MIA PaCa-2; experiment: Antiproliferative activity against human MIAPaCa2 cells after 72 hrs by sulforhodamine staining method; type: functional; conditions: MIA PaCa-2, 72 h
Method in brief: (§1)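 Panel of 83 solid-tumour lines plus resting PBMC, run by the DTP NCI sulforhodamine B staining protocol. Compound exposure 72 h, concentrations from 0.0001 to 10 μM. GI50 taken per line; z-scores computed relative to the panel mean GI50.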

[2] = test system: ASPC1; experiment: Antiproliferative activity against human AsPC1 cells after 72 hrs by sulforhodamine staining method; type: functional; conditions: ASPC1, 72 h; method in brief: as §1
[3] = test system: MG-63; experiment: Antiproliferative activity against human MG63 cells after 72 hrs by sulforhodamine staining method; type: functional; conditions: MG-63, 72 h; method in brief: as §1
[4] = test system: K562; experiment: Antiproliferative activity against human K562 cells after 48 hrs by hemocytometric analysis; type: functional, cell-based; conditions: K562, 48 h
Method in brief: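 K562 cells in RPMI 1640 with 10% FBS at 37 °C/5% CO2, plated at 2 × 10^5 cells/mL. Compounds in DMSO/methanol 1:1, final vehicle 0.5%. Cells counted in a Neubauer hemocytometer after 48 h and expressed as % of untreated control. Triplicate wells, three experiments; IC50 by nonlinear regression.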

[5] = test system: K562; experiment: Cell cycle arrest in human K562 cells assessed as accumulation at G2/M phase at 0.003 to. 1 ug/ml after 24 hrs by flow cytometric analysis; type: functional, cell-based
Method in brief: (§2)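 K562 cells (2 × 10^5/mL) exposed to graded concentrations for 24 h at 37 °C; vehicle DMSO/MeOH 1:1. Washed in PBS, fixed in ice-cold 70% ethanol, stained 30 min with propidium iodide 0.02 mg/mL plus RNase 0.2 mg/mL. DNA content read by flow cytometry with 488 nm excitation; G2/M fraction scored.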

[6] = Antiproliferative activity against human MT3 cells after 72 hrs by sulforhodamine staining method; type: functional; conditions: MT-3, 72 h; method in brief: as §1
[7] = test system: SK-N-SH; experiment: Antiproliferative activity against human SK-N-SH cells after 72 hrs by sulforhodamine staining method; type: functional; method in brief: as §1
[8] = test system: NCI-H460; experiment: Antiproliferative activity against human NCI-H460 cells after 48 hrs by alamar blue assay; type: functional, cell-based; conditions: NCI-H460, 48 h
Method in brief: (§3)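 Cells seeded in growth medium and grown 24 h at 37 °C/5% CO2. 10 mM DMSO stocks diluted in half-log steps into medium, final DMSO 0.316%. After 45 h of compound exposure, AlamarBlue (resazurin) added for a further 3 h, giving 48 h total. Fluorescence read at 590 nm against untreated and cell-free blanks. At least two replicates; IC50 by nonlinear regression.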

[9] = Antiproliferative activity against human MDA-MB-436 cells after 72 hrs by sulforhodamine staining method; type: functional; conditions: MDA-MB-436, 72 h; method in brief: as §1
[10] = test system: SK-N-AS; experiment: Antiproliferative activity against human SK-N-AS cells after 72 hrs by sulforhodamine staining method; type: functional; method in brief: as §1
[11] = test system: HT-29; experiment: Antiproliferative activity against human HT-29 cells after 72 hrs by sulforhodamine staining method; type: functional; conditions: HT-29, 72 h; method in brief: as §1
[12] = test system: COLO-678; experiment: Antiproliferative activity against human COLO-678 cells after 72 hrs by sulforhodamine staining method; type: functional; conditions: COLO-678, 72 h; method in brief: as §1
[13] = Antiproliferative activity against human resting PBMC after 72 hrs by sulforhodamine staining method; type: cell-based; method in brief: as §1
[14] = test system: A-375; experiment: Antiproliferative activity against human A375 cells after 72 hrs by sulforhodamine staining method; type: functional; conditions: A-375, 72 h; method in brief: as §1
[15] = test system: 5637; experiment: Antiproliferative activity against human 5637 cells after 72 hrs by sulforhodamine staining method; type: functional; conditions: Homo sapiens, 5637, 72 h; method in brief: as §1
[16] = cells; conditions: Homo sapiens, 451Lu, 48 h
[17] = test system: COLO 205; experiment: Antiproliferative activity against human COLO205 cells after 72 hrs by sulforhodamine staining method; type: functional; conditions: COLO 205, 72 h; method in brief: as §1
[18] = test system: BT-549; experiment: Antiproliferative activity against human BT549 cells after 48 hrs by alamar blue assay; type: functional, cell-based; conditions: BT-549, 48 h; method in brief: as §3
[19] = test system: HT-1080; experiment: Antiproliferative activity against human HT1080 cells after 72 hrs by sulforhodamine staining method; type: functional; conditions: HT-1080, 72 h; method in brief: as §1
[20] = test system: DLD-1; experiment: Antiproliferative activity against human DLD1 cells after 48 hrs by alamar blue assay; type: functional, cell-based; conditions: DLD-1, 48 h; method in brief: as §3
[21] = test system: RD; experiment: Antiproliferative activity against human RD cells after 72 hrs by sulforhodamine staining method; type: functional; method in brief: as §1
[22] = test system: BXPC-3; experiment: Antiproliferative activity against human BxPC3 cells after 72 hrs by sulforhodamine staining method; type: functional; conditions: BXPC-3, 72 h; method in brief: as §1
[23] = test system: SK-OV-3; experiment: Antiproliferative activity against human SKOV3 cells after 48 hrs by alamar blue assay; type: functional, cell-based; conditions: SK-OV-3, 48 h; method in brief: as §3
[24] = test system: SW480; experiment: Antiproliferative activity against human SW480 cells after 48 hrs by alamar blue assay; type: functional, cell-based; conditions: SW480, 48 h; method in brief: as §3
[25] = test system: IGROV-1; experiment: Antiproliferative activity against human IGROV1 cells after 72 hrs by sulforhodamine staining method; type: functional; conditions: IGROV-1, 72 h; method in brief: as §1
[26] = biological target: Tubulin (Sus scrofa, UniProt P02554+P02550); experiment: Inhibition of pig tubulin polymerization determined after 45 mins at 37 degC by turbidimetric analysis; type: protein assay
Method in brief: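 Microtubule protein (80–90% tubulin with MAPs) from porcine brain, isolated by two cold/warm cycles. Buffer: 20 mM PIPES pH 6.8, 80 mM NaCl, 0.5 mM MgCl2, 1 mM EGTA, 1 mM DTT. Protein at 1.2 mg/mL (about 10 μM tubulin) with 0.6 mM GTP, 1% DMSO, 37 °C.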

[27] = test system: SK-MEL-28; experiment: Antiproliferative activity against human SK-MEL-28 cells after 72 hrs by sulforhodamine staining method; type: functional; conditions: SK-MEL-28, 72 h; method in brief: as §1
[28] = test system: K562; experiment: Cell cycle arrest in human K562 cells assessed as accumulation at G2/M phase at 30 nM after 24 hrs by flow cytometric analysis; type: functional, cell-based; method in brief: as §2

- GI50 [1]: 8410 nM
- GI50 [2]: > 10000 nM
- IC50 [4]: 11 nM
- GI50 [7]: 1.8 nM
- IC50 [8]: 40 nM
- GI50 [10]: 1.8 nM
- GI50 [11]: 5600 nM
- GI50 [12]: 62.3 nM
- GI50 [14]: 2.7 nM
- IC50 [16]: 6 nM
- GI50 [17]: 4260 nM
- IC50 [18]: 16 nM
- GI50 [19]: 2.6 nM
- IC50 [20]: 16 nM
- GI50 [22]: 2250 nM
- IC50 [23]: 24 nM
- IC50 [24]: 29 nM
- IC50 [26]: 520 nM
- GI50 [27]: 2 nM
SMILES: COc1ccc(C(=O)N2c3ccccc3Oc3cc(C#N)ccc32)cc1O
- GI50 [3]: 1.8 nM
- Activity [5]: Active
- GI50 [6]: 95.1 nM
- GI50 [9]: 1130 nM
- GI50 at 72 h [13]: > 10000 nM
- GI50 [15]: 1.9 nM
- GI50 [21]: 2 nM
- GI50 [25]: 63.3 nM
- Activity [28]: Active
